According to ChEMBL document CHEMBL1158766, “Sesquiterpenoids from Saussurea laniceps” (2005):

Experiments:
[1] = Inhibition of lipopolysaccharide-induced mouse B cell proliferation assessed as [3H]TdR incorporation at 1 uM
[2] = Inhibition of concanavalin A-induced mouse T cell proliferation assessed as [3H]TdR incorporation at 1 uM; type: functional
Outline: (§1)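 Mouse spleen cells (4 × 10^6/well) were stimulated with ConA at 5 µg/mL alongside compound at 1 × 10^-7 to 1 × 10^-4 M, then cultured for 48 h at 37 °C in 5% CO2. [3H]TdR (0.25 µCi/well) was added for the final 6 h, and uptake was read by liquid scintillation counting. Counts are means ± SD from three independent experiments, compared with controls by Student t-test.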

[3] = Inhibition of lipopolysaccharide-induced mouse B cell proliferation assessed as [3H]TdR incorporation at 0.1 uM
[4] = Inhibition of lipopolysaccharide-induced mouse B cell proliferation assessed as [3H]TdR incorporation at 100 uM
[5] = Inhibition of concanavalin A-induced mouse T cell proliferation assessed as [3H]TdR incorporation at 100 uM; type: functional
Outline: as §1

[6] = Inhibition of concanavalin A-induced mouse T cell proliferation assessed as [3H]TdR incorporation at 10 uM; type: functional
Outline: as §1

[7] = Inhibition of concanavalin A-induced mouse T cell proliferation assessed as [3H]TdR incorporation at 0.1 uM; type: functional
Outline: as §1

[8] = Inhibition of lipopolysaccharide-induced mouse B cell proliferation assessed as [3H]TdR incorporation at 10 uM

SMILES | Activity [1] [cpm] | Activity [2] [cpm] | Activity [3] [cpm] | Activity [4] [cpm] | Activity [5] [cpm] | Activity [6] [cpm] | Activity [7] [cpm] | Activity [8] [cpm]
C=C(CO)C(=O)O[C@H]1CC(=C)[C@@H]2C[C@@H](O)C(=C)[C@@H]2[C@H]2OC(=O)[C@@H](C)[C@@H]21 | 29800 | 43800 | 24300 | 30 | 30 | 13400 | 46300 | 34900
C=C(C)C(=O)O[C@H]1CC(=C)[C@@H]2C[C@@H](O)C(=C)[C@@H]2[C@H]2OC(=O)[C@@H](C)[C@@H]21 | 31100 | 36100 | 34800 | 80 | 40 | 30600 | 33800 | 20600
C=C1C[C@H](O)C[C@]2(C)CC[C@@](O)(C(=C)CO)C[C@@H]12 | 33600 | 31500 | 36100 | 17200 | 12100 | 28300 | 39800 | 30.8
